{"source": "ChEMBL document CHEMBL1212735", "about": "“Metronidazole resistance in Prevotella spp. and description of a new nim gene in Prevotella baroniae” (2010)", "format_in_all_cases": "functional", "key": {"Prevotella bivia [1]": {"test_system": "Prevotella bivia", "assay": "Antimicrobial activity against Prevotella bivia LBP 65 deficient in nim gene assessed as inhibition of growth at 48 hrs by agar dilution method", "conditions": "LBP 65, 48 h", "method_in_brief": "(§1)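 Metronidazole MIC by agar dilution (CLSI M11-A7) on brucella agar with 5% sheep blood, hemin and vitamin K1. Plates were read after 48 h at 35°C under anaerobic conditions. Susceptible was MIC ≤ 4 μg/ml and resistant MIC ≥ 8 μg/ml (EUCAST). B. fragilis ATCC 25285T and B. thetaiotaomicron ATCC 29741 were run as controls. Duplicate assays.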"}, "Prevotella buccae": {"test_system": "Prevotella buccae", "assay": "Antimicrobial activity against Prevotella buccae LBN 465 deficient in nimI gene assessed as inhibition of growth at 48 hrs by agar dilution method", "conditions": "Segatella buccae, LBN 465, 48 h", "method_in_brief": "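Agar dilution MIC on brucella agar with 5% sheep blood, hemin and vitamin K1, following CLSI M11-A7. Plates read after 48 h at 35°C under anaerobic conditions, with B. fragilis ATCC 25285T and B. thetaiotaomicron ATCC 29741 as controls. Assays in duplicate. Isolates kept at −80°C in brucella broth with 15% glycerol. Interpretation used EUCAST breakpoints (S ≤4, R ≥8 μg/ml).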"}, "Prevotella bivia [2]": {"test_system": "Prevotella bivia", "assay": "Antimicrobial activity against Prevotella bivia LBP 38 deficient in nim gene assessed as inhibition of growth at 48 hrs by agar dilution method", "conditions": "LBP 38, 48 h", "method_in_brief": "as §1"}, "Prevotella baroniae [3]": {"test_system": "Prevotella baroniae", "assay": "Antimicrobial activity against Prevotella baroniae LBN 432 expressing nim gene assessed as inhibition of growth at 48 hrs by agar dilution method", "conditions": "Segatella baroniae, LBN 432, 48 h", "method_in_brief": "as §1"}, "Prevotella baroniae [4]": {"test_system": "Prevotella baroniae", "assay": "Antimicrobial activity against Prevotella baroniae LBN 427 expressing nimI gene assessed as inhibition of growth after three consecutive subcultures on compound free medium by agar dilution method", "conditions": "Segatella baroniae", "method_in_brief": "(§2)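 Stability of induced resistance: metronidazole-selected isolates were subcultured three consecutive times on drug-free brucella blood agar (5% sheep blood, hemin, vitamin K1) under anaerobic conditions, then MIC was redetermined by CLSI agar dilution. Resistance was called stable if the MIC held within ±1 dilution. Duplicate experiments.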"}, "Prevotella bivia [5]": {"test_system": "Prevotella bivia", "assay": "Antimicrobial activity against slow growing colonies of Prevotella bivia LBN 343 deficient in nim gene assessed as inhibition of growth at 48 hrs by agar dilution method", "conditions": "LBN 343, 48 h", "method_in_brief": "(§3)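 Slowly growing colonies inside the Etest inhibition zone, seen after prolonged incubation (an additional 72 h after the 48 h reading), were subcultured without antibiotic. They were then retested for metronidazole MIC by agar dilution on supplemented brucella blood agar under anaerobic conditions.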"}, "Prevotella baroniae [6]": {"test_system": "Prevotella baroniae", "assay": "Antimicrobial activity against Prevotella baroniae LBN 475 expressing nimI gene assessed as inhibition of growth after several passages on plates containing increasing concentration of compound by agar dilution method", "conditions": "Segatella baroniae", "method_in_brief": "(§4)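 Induction of metronidazole resistance: bacterial suspensions inoculated onto brucella blood agar (5% sheep blood, hemin, vitamin K1) containing metronidazole at increasing concentrations, grown anaerobically at 37°C. Colonies growing at the highest concentration were retested for MIC by CLSI agar dilution on the same agar. Duplicate experiments.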"}, "Prevotella baroniae [7]": {"test_system": "Prevotella baroniae", "assay": "Antimicrobial activity against Prevotella baroniae DSM 16972T expressing nim gene assessed as inhibition of growth at 48 hrs by agar dilution method", "conditions": "Segatella baroniae", "method_in_brief": "as §1"}, "Bacteroides fragilis": {"test_system": "Bacteroides fragilis", "assay": "Antimicrobial activity against Bacteroides fragilis ATCC 25285T deficient in nimI gene assessed as inhibition of growth after three consecutive subcultures on compound free medium by agar dilution method", "method_in_brief": "(§5)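 Resistance induction: bacterial suspensions were plated on supplemented brucella blood agar with rising metronidazole concentrations. Colonies from the highest concentration were tested by agar dilution. MIC was then redetermined after three consecutive subcultures on drug-free agar. Resistance counted as stable if the MIC held within ±1 dilution. Anaerobic growth at 37°C. Duplicate experiments.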"}, "Prevotella bivia [8]": {"test_system": "Prevotella bivia", "assay": "Antimicrobial activity against slow growing colonies of Prevotella bivia LBP 38 deficient in nim gene assessed as inhibition of growth at 48 hrs by agar dilution method", "conditions": "LBP 38, 48 h", "method_in_brief": "(§6)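 Metronidazole MIC by agar dilution per CLSI M11-A7 on brucella agar with 5% sheep blood, hemin and vitamin K1. Plates incubated anaerobically at 35°C and read at 48 h, with a second reading after a further 72 h. B. fragilis ATCC 25285T and B. thetaiotaomicron ATCC 29741 served as controls. Done in duplicate; EUCAST breakpoints applied (S ≤4, R ≥8 μg/ml).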"}, "Prevotella bivia [9]": {"test_system": "Prevotella bivia", "assay": "Antimicrobial activity against Prevotella bivia LBN 371 deficient in nimI gene assessed as inhibition of growth after three consecutive subcultures on compound free medium by agar dilution method", "method_in_brief": "as §5"}, "Prevotella baroniae [10]": {"test_system": "Prevotella baroniae", "assay": "Antimicrobial activity against Prevotella baroniae DSM 16972T expressing nimI gene assessed as inhibition of growth after three consecutive subcultures on compound free medium by agar dilution method", "conditions": "Segatella baroniae", "method_in_brief": "as §2"}, "Prevotella nanceiensis [11]": {"test_system": "Prevotella nanceiensis", "assay": "Antimicrobial activity against Prevotella nanceiensis LBN 410 deficient in nimI gene assessed as inhibition of growth after several passages on plates containing increasing concentration of compound by agar dilution method", "conditions": "Hoylesella nanceiensis", "method_in_brief": "as §4"}, "Prevotella bivia [12]": {"test_system": "Prevotella bivia", "assay": "Antimicrobial activity against slow growing colonies of Prevotella bivia LBN 464 deficient in nim gene assessed as inhibition of growth at 48 hrs by agar dilution method", "conditions": "LBN 464, 48 h", "method_in_brief": "as §6"}, "Prevotella bivia [13]": {"test_system": "Prevotella bivia", "assay": "Antimicrobial activity against Prevotella bivia LBN 333 deficient in nim gene assessed as inhibition of growth at 48 hrs by agar dilution method", "conditions": "LBN 333, 48 h", "method_in_brief": "as §1"}, "Prevotella bivia [14]": {"test_system": "Prevotella bivia", "assay": "Antimicrobial activity against slow growing colonies of Prevotella bivia LBN 339 deficient in nim gene assessed as inhibition of growth at 48 hrs by agar dilution method", "conditions": "LBN 339, 48 h", "method_in_brief": "as §3"}, "Prevotella nanceiensis [15]": {"test_system": "Prevotella nanceiensis", "assay": "Antimicrobial activity against Prevotella nanceiensis LBN 297 deficient in nim gene assessed as inhibition of growth at 48 hrs by agar dilution method", "conditions": "Hoylesella nanceiensis, LBN 297, 48 h", "method_in_brief": "as §1"}, "Prevotella nanceiensis [16]": {"test_system": "Prevotella nanceiensis", "assay": "Antimicrobial activity against Prevotella nanceiensis LBP 66 deficient in nim gene assessed as inhibition of growth at 48 hrs by agar dilution method", "conditions": "Hoylesella nanceiensis, LBP 66, 48 h", "method_in_brief": "as §1"}, "Prevotella baroniae [17]": {"test_system": "Prevotella baroniae", "assay": "Antimicrobial activity against Prevotella baroniae LBP19 expressing nimI gene assessed as inhibition of growth after three consecutive subcultures on compound free medium by agar dilution method", "conditions": "Segatella baroniae", "method_in_brief": "as §2"}, "Prevotella baroniae [18]": {"test_system": "Prevotella baroniae", "assay": "Antimicrobial activity against Prevotella baroniae LBN 466 expressing nim gene assessed as inhibition of growth at 48 hrs by agar dilution method", "conditions": "Segatella baroniae, LBN 466, 48 h", "method_in_brief": "as §1"}, "Prevotella bivia [19]": {"test_system": "Prevotella bivia", "assay": "Antimicrobial activity against slow growing colonies of Prevotella bivia LBN 478 deficient in nim gene assessed as inhibition of growth at 48 hrs by agar dilution method", "conditions": "LBN 478, 48 h", "method_in_brief": "as §6"}, "Prevotella bivia [20]": {"test_system": "Prevotella bivia", "assay": "Antimicrobial activity against slow growing colonies of Prevotella bivia LBN 350 deficient in nim gene assessed as inhibition of growth at 48 hrs by agar dilution method", "conditions": "LBN 350, 48 h", "method_in_brief": "as §3"}, "Prevotella baroniae [21]": {"test_system": "Prevotella baroniae", "assay": "Antimicrobial activity against Prevotella baroniae LBP 9 expressing nim gene assessed as inhibition of growth at 48 hrs by agar dilution method", "conditions": "Segatella baroniae, LBP 9, 48 h", "method_in_brief": "as §1"}, "Prevotella baroniae [22]": {"test_system": "Prevotella baroniae", "assay": "Antimicrobial activity against Prevotella baroniae LBP19 expressing nimI gene assessed as inhibition of growth after several passages on plates containing increasing concentration of compound by agar dilution method", "conditions": "Segatella baroniae", "method_in_brief": "as §4"}, "Prevotella bivia [23]": {"test_system": "Prevotella bivia", "assay": "Antimicrobial activity against Prevotella bivia LBN 339 deficient in nim gene assessed as inhibition of growth at 48 hrs by agar dilution method", "conditions": "LBN 339, 48 h", "method_in_brief": "as §1"}, "Prevotella bivia [24]": {"test_system": "Prevotella bivia", "assay": "Antimicrobial activity against slow growing colonies of Prevotella bivia LBP 69 deficient in nim gene assessed as inhibition of growth at 48 hrs by agar dilution method", "conditions": "LBP 69, 48 h", "method_in_brief": "as §6"}}, "data": [{"smiles": "Cc1ncc([N+](=O)[O-])n1CCO", "note": "[METRONIDAZOLE]", "values": [{"measurement": "MIC", "setting": "Prevotella bivia [1]", "result": 4, "unit": "µg/mL"}, {"measurement": "MIC", "setting": "Prevotella buccae", "result": 0.5, "unit": "µg/mL"}, {"measurement": "MIC", "setting": "Prevotella bivia [2]", "result": 2, "unit": "µg/mL"}, {"measurement": "MIC", "setting": "Prevotella baroniae [3]", "result": 2, "unit": "µg/mL"}, {"measurement": "MIC", "setting": "Prevotella baroniae [4]", "result": 128, "unit": "µg/mL"}, {"measurement": "MIC", "setting": "Prevotella bivia [5]", "result": 16, "unit": "µg/mL"}, {"measurement": "MIC", "setting": "Prevotella baroniae [6]", "result": 256, "unit": "µg/mL"}, {"measurement": "MIC", "setting": "Prevotella baroniae [7]", "result": 2, "unit": "µg/mL"}, {"measurement": "MIC", "setting": "Bacteroides fragilis", "result": 128, "unit": "µg/mL"}, {"measurement": "MIC", "setting": "Prevotella bivia [8]", "result": 8, "unit": "µg/mL"}, {"measurement": "MIC", "setting": "Prevotella bivia [9]", "result": "> 256", "unit": "µg/mL"}, {"measurement": "MIC", "setting": "Prevotella baroniae [10]", "result": 16, "unit": "µg/mL"}, {"measurement": "MIC", "setting": "Prevotella nanceiensis [11]", "result": 256, "unit": "µg/mL"}, {"measurement": "MIC", "setting": "Prevotella bivia [12]", "result": 16, "unit": "µg/mL"}, {"measurement": "MIC", "setting": "Prevotella bivia [13]", "result": 2, "unit": "µg/mL"}, {"measurement": "MIC", "setting": "Prevotella bivia [14]", "result": 16, "unit": "µg/mL"}, {"measurement": "MIC", "setting": "Prevotella nanceiensis [15]", "result": 2, "unit": "µg/mL"}, {"measurement": "MIC", "setting": "Prevotella nanceiensis [16]", "result": 2, "unit": "µg/mL"}, {"measurement": "MIC", "setting": "Prevotella baroniae [17]", "result": 128, "unit": "µg/mL"}, {"measurement": "MIC", "setting": "Prevotella baroniae [18]", "result": 2, "unit": "µg/mL"}, {"measurement": "MIC", "setting": "Prevotella bivia [19]", "result": 8, "unit": "µg/mL"}, {"measurement": "MIC", "setting": "Prevotella bivia [20]", "result": 16, "unit": "µg/mL"}, {"measurement": "MIC", "setting": "Prevotella baroniae [21]", "result": 2, "unit": "µg/mL"}, {"measurement": "MIC", "setting": "Prevotella baroniae [22]", "result": 128, "unit": "µg/mL"}, {"measurement": "MIC", "setting": "Prevotella bivia [23]", "result": 2, "unit": "µg/mL"}, {"measurement": "MIC", "setting": "Prevotella bivia [24]", "result": 8, "unit": "µg/mL"}]}]}
